Reference: ChEMBL document CHEMBL4680125, “Synthesis and bioevaluation of 1-phenylimidazole-4-carboxylic acid derivatives as novel xanthine oxidoreductase inhibitors” (Eur J Med Chem, 2020)
Activity calls are given as the source filed them. The calls are words filed in the database; no cut-off is given here.

What was measured:
[1] = biological target: Xanthine dehydrogenase/oxidase (Bos taurus, UniProt P80457); assay: Inhibition of bovine xanthine oxidase assessed as reduction in uric acid formation using xanthine as substrate incubated for 3 mins by microplate assay
Mus musculus [2] = assay: Hypouricemic activity in ICR mouse model of xanthine/potassium oxonate-induced acute hyperuricemia assessed as decrease in serum uric acid level at 5 mg/kg, ig relative to control; type: functional, organism-based; conditions: TDE = time-dependent effect
Outline: (§1)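 ICR mice (18–22 g), acclimatized ≥1 week. Acute hyperuricemia induced by potassium oxonate 250 mg/kg s.c. plus hypoxanthine 400 mg/kg i.p., both in saline. Baseline tail blood taken at 1 h, then compound given intragastrically at 5 mg/kg as a suspension in 0.5% CMC-Na; model group received vehicle. […] Mean ± S.D.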

Mus musculus [3] = assay: Hypouricemic activity in ICR mouse model of xanthine/potassium oxonate-induced acute hyperuricemia assessed as decrease in serum uric acid level at 5 mg/kg, ig measured after 4 hrs relative to control; type: functional, organism-based; outline: as §1
Mus musculus [4] = assay: Hypouricemic activity in ICR mouse model of xanthine/potassium oxonate-induced long term hyperuricemia assessed as decrease in serum uric acid level at 5 mg/kg, ig qd treated subsequently for 7 days relative to control; type: functional, organism-based; conditions: time 7.0 day
Outline: (§2)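 Long-term model in ICR mice: potassium oxonate 250 mg/kg s.c. plus hypoxanthine 150 mg/kg i.p. at 9:00 AM, once daily for 7 days. Compound dosed intragastrically at 5 mg/kg (0.5% CMC-Na suspension) at 10:00 AM for 7 days. Serum obtained by centrifugation at 4000 r/min for 10 min and stored at −80 °C. Uric acid, creatinine and urea nitrogen measured with diagnostic kits; n = 8.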

[5] = Toxicity in ICR mouse model of xanthine/potassium oxonate-induced hyperuricemia assessed as creatinine level at 5 mg/kg, ig qd treated subsequently for 7 days relative to control; type: organism-based; conditions: in vivo, po, 168 h, time 7 day; outline: as §2
[6] = Toxicity in ICR mouse model of xanthine/potassium oxonate-induced hyperuricemia assessed as urea nitrogen level at 5 mg/kg, ig qd treated subsequently for 7 days relative to control; type: organism-based; conditions: in vivo, po, 168 h, time 7 day; outline: as §2

Chain of Xanthine dehydrogenase/oxidase (P80457 whole entry): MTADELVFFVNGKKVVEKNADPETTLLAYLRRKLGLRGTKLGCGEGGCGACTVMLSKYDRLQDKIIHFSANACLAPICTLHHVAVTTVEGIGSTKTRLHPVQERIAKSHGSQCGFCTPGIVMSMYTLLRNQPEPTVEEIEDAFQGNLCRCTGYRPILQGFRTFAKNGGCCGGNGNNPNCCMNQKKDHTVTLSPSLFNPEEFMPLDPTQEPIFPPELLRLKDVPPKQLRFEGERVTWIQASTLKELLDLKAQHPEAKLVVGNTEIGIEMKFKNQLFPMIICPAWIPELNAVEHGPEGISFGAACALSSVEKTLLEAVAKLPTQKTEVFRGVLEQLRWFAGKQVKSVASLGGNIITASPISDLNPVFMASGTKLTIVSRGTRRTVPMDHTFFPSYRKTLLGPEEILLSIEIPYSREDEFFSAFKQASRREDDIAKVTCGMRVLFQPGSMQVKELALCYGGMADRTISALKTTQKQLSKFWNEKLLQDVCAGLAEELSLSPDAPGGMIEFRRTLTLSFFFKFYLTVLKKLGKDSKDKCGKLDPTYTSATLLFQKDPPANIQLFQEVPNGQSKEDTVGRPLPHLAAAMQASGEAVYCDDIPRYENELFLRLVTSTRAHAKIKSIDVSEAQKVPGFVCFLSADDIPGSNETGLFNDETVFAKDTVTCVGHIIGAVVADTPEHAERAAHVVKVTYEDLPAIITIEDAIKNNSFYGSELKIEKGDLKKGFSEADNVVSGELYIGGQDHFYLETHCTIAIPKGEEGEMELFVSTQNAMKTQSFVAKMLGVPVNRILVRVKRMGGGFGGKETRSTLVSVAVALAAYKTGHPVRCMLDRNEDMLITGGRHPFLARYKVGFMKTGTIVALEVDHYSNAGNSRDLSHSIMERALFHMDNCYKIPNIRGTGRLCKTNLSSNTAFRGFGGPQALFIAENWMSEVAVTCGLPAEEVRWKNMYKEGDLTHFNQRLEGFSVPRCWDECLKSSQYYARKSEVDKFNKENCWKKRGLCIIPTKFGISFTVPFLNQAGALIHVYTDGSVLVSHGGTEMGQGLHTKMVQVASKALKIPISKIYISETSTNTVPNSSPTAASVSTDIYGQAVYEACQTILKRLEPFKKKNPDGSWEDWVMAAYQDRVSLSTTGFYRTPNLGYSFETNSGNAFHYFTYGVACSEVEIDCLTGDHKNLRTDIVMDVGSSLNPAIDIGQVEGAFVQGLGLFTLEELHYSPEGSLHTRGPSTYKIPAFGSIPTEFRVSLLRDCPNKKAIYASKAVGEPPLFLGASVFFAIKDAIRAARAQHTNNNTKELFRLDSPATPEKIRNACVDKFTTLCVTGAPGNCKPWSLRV

| Structure (SMILES) | IC50 [1] [µM] | further results |
| --- | --- | --- |
| CC(C)Oc1ccc(-n2cnc(C(=O)O)c2)cc1C#N | 0.198 |  |
| CC(C)Oc1ccc(-c2c[nH]c(C(=O)O)n2)cc1C#N | 0.75 |  |
| CCOc1ccc(-c2c[nH]c(C(=O)O)n2)cc1C#N | 0.948 |  |
| CC(C)COc1ccc(-c2c[nH]c(C(=O)O)n2)cc1C#N | 0.51 |  |
| CCOc1ccc(-n2cnc(C(=O)O)c2)cc1C#N | 0.226 |  |
| CC(C)COc1ccc(-n2cnc(C(=O)O)c2)cc1C#N | 0.0945 |  |
| N#Cc1cc(-n2cnc(C(=O)O)c2)ccc1OC1CCCC1 | 0.063 |  |
| CC(C)COc1ccc(-c2cn(C)c(C(=O)O)n2)cc1C#N | 2.16 |  |
| N#Cc1cc(-c2c[nH]c(C(=O)O)n2)ccc1OC1CCCC1 | 0.387 |  |
| CCC(C)Oc1ccc(-n2cnc(C(=O)O)c2)cc1C#N (configuration not stated) | 0.0739 |  |
| CC(C)(C)COc1ccc(-n2cnc(C(=O)O)c2)cc1C#N | 0.0679 |  |
| COc1cccc(-c2ccc(-n3cnc(C(=O)O)c3)cc2C#N)c1 | 0.0744 |  |

The next molecules have a lower IC50 [1] than those just listed; values first:

| IC50 [1] [µM] | Structure (SMILES) | further results |
| --- | --- | --- |
| 0.0556 | N#Cc1cc(-n2cnc(C(=O)O)c2)ccc1N1CCCCC1 |  |
| 0.0474 | N#Cc1cc(-n2cnc(C(=O)O)c2)ccc1OC1CCCCC1 |  |
| 0.0406 | CCC(CC)Oc1ccc(-n2cnc(C(=O)O)c2)cc1C#N |  |
| 0.0345 | COc1ccc(-c2ccc(-n3cnc(C(=O)O)c3)cc2C#N)cc1 |  |
| 0.0341 | N#Cc1cc(-n2cnc(C(=O)O)c2)ccc1N1CCCC1 |  |
| 0.0305 | CC1CCN(c2ccc(-n3cnc(C(=O)O)c3)cc2C#N)CC1 |  |
| 0.0298 | CCC(CC)COc1ccc(-n2cnc(C(=O)O)c2)cc1C#N |  |
| 0.0271 | CC(C)CN(C)c1ccc(-n2cnc(C(=O)O)c2)cc1C#N |  |
| 0.008 | N#Cc1cc(-n2cnc(C(=O)O)c2)ccc1N1CCCCCCC1 | Activity (Mus musculus [2]): Tde; Activity (Mus musculus [3]): Active; Activity (Mus musculus [4]): Active; Activity [5]: Toxic; Activity [6]: Toxic |
| 0.0072 | CC(C)(C)c1ccc(-c2ccc(-n3cnc(C(=O)O)c3)cc2C#N)cc1 | Activity (Mus musculus [2]): Tde; Activity (Mus musculus [3]): Active; Activity (Mus musculus [4]): Active; Activity [5]: Toxic; Activity [6]: Toxic |
